Assay results reported in ChEMBL document CHEMBL1148314, “4-(omega-(alkyloxy)alkyl)-1H-imidazole derivatives as histamine H(3) receptor antagonists/agonists” (J Med Chem, 2004).

What was measured:
[1] = molecular target: Histamine H1 receptor (Cavia porcellus, UniProt P31389); experiment: Functional Histamine H1 receptor antagonistic activity in vitro assay on guinea pig ileum; format: tissue-based; conditions: read-out: pA2 (converted)
Outline: (§1)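 Isolated guinea-pig tissues, spontaneously beating right atrium for H2 and ileum for H1, tested by standard methods. At least triplicate; values are means.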

[2] = molecular target: T1, Histamine H3 receptor (Rattus norvegicus, UniProt Q9QYN8); experiment: Functional Histamine H3 receptor antagonistic activity in vitro assay on synaptosomes of rat cerebral cortex; format: subcellular, Brain
Outline: (§2)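 Rat cerebral cortex synaptosomes preloaded 30 min at 37 °C with L-[3H]histidine 0.4 μM in modified Krebs–Ringer, washed, then depolarized 2 min with 2 or 30 mM K+. Drugs and 1 μM histamine added 5 min before the stimulus. [3H]histamine measured by scintillation after purification; Ki by Cheng–Prusoff, mean ± SEM of at least three experiments.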

[3] = molecular target: T2, Histamine H3 receptor (Homo sapiens, UniProt Q9Y5N1); experiment: (§3) Effect on specific [35S]GTP-gamma-S, Binding to HEK293 cell membranes expressing the human Histamine H3 receptor; format: functional
Outline: (§4)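 HEK293 cells stably transfected with human H3 receptor (selected with 2 mg/mL G418, maintained in 1 mg/mL). Membranes prepared in Tris/HCl 50 mM pH 7.5; 10–20 μg protein incubated 60 min at 20 °C with 0.1 nM [35S]GTPγS ± drug in Tris 50 mM, NaCl 100 mM, MgCl2 10 mM, GDP 10 μM.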

[4] = molecular target: T2, Histamine H3 receptor; experiment: as §3; format: functional; outline: as §4; remark: listed apart in the source
[5] = molecular target: Histamine H2 receptor (Cavia porcellus, UniProt P47747); experiment: Functional H2 receptor antagonistic activity in vitro assay on the isolated spontaneously beating guinea-pig right atrium; format: tissue-based, Cardiac atrium; conditions: read-out: pA2 (converted); outline: as §1
[6] = tested on: Mus musculus; experiment: Potency after oral administration in vivo in mice; format: functional
[7] = molecular target: T1, Histamine H3 receptor; experiment: In vitro […] against rat histamine H3 receptor; outline: as §2
[8] = molecular target: Histamine H3 receptor (Cavia porcellus, UniProt Q9JI35); experiment: Functional Histamine H3 receptor antagonistic activity in vitro assay on guinea pig ileum; format: tissue-based; conditions: read-out: pA2 (converted)
Outline: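 Guinea-pig ileal longitudinal muscle–myenteric plexus strips at about 7.5 mN in Krebs–Henseleit, 37 °C, 95% O2/5% CO2, mepyramine 1 μM present. Field stimulated at 15 V, 0.5 ms, 0.1 Hz. Cumulative (R)-α-methylhistamine curves (1–1000 nM) recorded before and after antagonist; rightward shift corrected by the shift in daily controls.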

Sequence of Histamine H1 receptor (P31389 whole entry): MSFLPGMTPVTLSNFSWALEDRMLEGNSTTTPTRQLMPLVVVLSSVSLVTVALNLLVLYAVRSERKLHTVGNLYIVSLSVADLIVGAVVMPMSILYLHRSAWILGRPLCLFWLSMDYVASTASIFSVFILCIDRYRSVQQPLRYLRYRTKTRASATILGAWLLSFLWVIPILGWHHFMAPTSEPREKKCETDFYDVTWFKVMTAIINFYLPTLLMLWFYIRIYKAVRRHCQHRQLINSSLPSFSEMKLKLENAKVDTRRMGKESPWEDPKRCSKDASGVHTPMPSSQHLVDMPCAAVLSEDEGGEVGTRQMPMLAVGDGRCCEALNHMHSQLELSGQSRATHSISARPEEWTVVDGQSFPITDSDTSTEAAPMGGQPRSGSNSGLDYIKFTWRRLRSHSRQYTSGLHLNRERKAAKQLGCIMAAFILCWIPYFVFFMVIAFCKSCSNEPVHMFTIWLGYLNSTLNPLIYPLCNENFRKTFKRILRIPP
T2 sequence (Q9Y5N1 whole entry): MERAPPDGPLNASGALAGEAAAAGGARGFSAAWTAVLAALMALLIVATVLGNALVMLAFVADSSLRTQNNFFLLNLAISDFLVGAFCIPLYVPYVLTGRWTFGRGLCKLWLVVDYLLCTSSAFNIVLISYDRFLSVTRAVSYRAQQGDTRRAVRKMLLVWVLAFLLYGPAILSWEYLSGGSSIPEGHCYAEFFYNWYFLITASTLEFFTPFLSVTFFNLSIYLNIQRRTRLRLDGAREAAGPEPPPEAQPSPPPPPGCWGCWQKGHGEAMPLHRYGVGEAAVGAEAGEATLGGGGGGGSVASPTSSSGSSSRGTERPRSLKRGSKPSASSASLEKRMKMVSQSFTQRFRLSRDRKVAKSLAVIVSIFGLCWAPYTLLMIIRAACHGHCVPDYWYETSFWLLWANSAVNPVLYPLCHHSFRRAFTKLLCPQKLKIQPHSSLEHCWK
Sequence of Histamine H3 receptor (Cavia porcellus, UniProt Q9JI35) (Q9JI35 whole entry): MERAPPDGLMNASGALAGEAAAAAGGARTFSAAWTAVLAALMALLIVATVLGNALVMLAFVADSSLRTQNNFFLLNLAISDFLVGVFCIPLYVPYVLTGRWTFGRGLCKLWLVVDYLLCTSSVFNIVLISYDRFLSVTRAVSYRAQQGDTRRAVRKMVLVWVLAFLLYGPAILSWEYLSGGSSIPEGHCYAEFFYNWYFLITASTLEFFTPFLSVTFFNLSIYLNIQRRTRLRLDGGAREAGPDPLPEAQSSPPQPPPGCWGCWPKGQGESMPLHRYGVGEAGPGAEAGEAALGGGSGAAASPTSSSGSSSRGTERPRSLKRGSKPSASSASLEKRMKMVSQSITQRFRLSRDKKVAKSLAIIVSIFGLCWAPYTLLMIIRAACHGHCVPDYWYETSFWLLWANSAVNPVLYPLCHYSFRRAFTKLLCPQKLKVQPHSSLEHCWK
Sequence of Histamine H2 receptor (P47747 whole entry): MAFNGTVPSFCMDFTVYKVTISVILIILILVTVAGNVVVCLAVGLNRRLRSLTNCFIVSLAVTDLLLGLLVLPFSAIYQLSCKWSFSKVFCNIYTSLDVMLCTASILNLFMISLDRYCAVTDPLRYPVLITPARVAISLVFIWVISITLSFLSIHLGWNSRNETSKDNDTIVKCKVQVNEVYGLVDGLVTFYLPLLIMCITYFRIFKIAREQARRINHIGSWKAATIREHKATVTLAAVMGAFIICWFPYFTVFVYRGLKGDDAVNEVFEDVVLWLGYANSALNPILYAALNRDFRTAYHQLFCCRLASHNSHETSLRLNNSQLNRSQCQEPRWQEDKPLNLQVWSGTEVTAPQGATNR
T1 sequence (Q9QYN8 whole entry): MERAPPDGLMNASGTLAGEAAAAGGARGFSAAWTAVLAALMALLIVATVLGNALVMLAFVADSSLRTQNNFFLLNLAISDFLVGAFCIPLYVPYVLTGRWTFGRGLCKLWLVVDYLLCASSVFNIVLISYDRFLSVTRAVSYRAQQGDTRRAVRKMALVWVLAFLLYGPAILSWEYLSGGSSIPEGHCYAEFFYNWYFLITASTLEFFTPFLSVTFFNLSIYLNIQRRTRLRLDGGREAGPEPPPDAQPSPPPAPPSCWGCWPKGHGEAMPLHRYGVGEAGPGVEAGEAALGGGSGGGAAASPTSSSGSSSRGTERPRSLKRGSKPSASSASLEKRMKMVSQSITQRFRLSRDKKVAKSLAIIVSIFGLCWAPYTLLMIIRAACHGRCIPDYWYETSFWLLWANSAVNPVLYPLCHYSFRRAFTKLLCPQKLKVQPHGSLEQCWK

| SMILES | Kb [1] | Ki [2] | EC50 [3] | Intrinsic activity [4] | Kb [5] | ED50 [6] | Ki [7] | Kb [8] |
| --- | --- | --- | --- | --- | --- | --- | --- | --- |
| C=CCOCCCc1c[nH]cn1.O=C(O)C(=O)O | > 316000 nM | 200 nM | 336 nM | 0.63 | > 31600 nM | 0.33 mg/kg | 200 nM | – |
| c1nc(CCCOCC2CC2)c[nH]1 | – | – | – | – | – | – | 167 nM | – |
| CCCCCCCCOCCCc1c[nH]cn1.O=C(O)/C=C\C(=O)O | 15800 nM | – | – | – | 2510 nM | > 10 mg/kg | – | 100 nM |
| CC(C)(C)OCCCc1c[nH]cn1.O=C(O)/C=C\C(=O)O | > 100000 nM | 126 nM | – | – | > 31600 nM | 1.3 mg/kg | 120 nM | – |
| C#CCCCOCCCc1c[nH]cn1 | – | 39.8 nM | – | – | – | – | 38 nM | 316 nM |
| c1nc(CCCOCCC2CCCCC2)c[nH]1 | – | 10 nM | – | – | – | – | 11 nM | – |
| O=C(O)/C=C\C(=O)O.c1nc(CCCOCCCC2CCCCC2)c[nH]1 | 7940 nM | 20 nM | – | – | 50100 nM | 1 mg/kg | – | – |
| CCCCCCOCCCc1c[nH]cn1.O=C(O)/C=C\C(=O)O | 7940 nM | 12.6 nM | 40 nM | 0.49 | 10000 nM | > 30 mg/kg | 14 nM | 39.8 nM |
| S=C(NC1CCCCC1)N1CCC(c2cnc[nH]2)CC1 [THIOPERAMIDE] | – | – | – | – | – | 1 mg/kg | – | – |
| CCOCCCc1c[nH]cn1.O=C(O)C(=O)O | > 100000 nM | – | – | – | > 31600 nM | 0.26 mg/kg | – | – |
| O=C(O)/C=C\C(=O)O.c1nc(CCCOCCCC2CCCC2)c[nH]1 | 20000 nM | 6.31 nM | – | – | 5010 nM | 0.28 mg/kg | 7 nM | 15.8 nM |
| c1nc(COCCCC2CCCCC2)c[nH]1 | – | – | – | – | – | – | ≥ 500 nM | – |
| N#CCCOCCCc1c[nH]cn1.O=C(O)C(=O)O | – | – | – | – | – | 3.2 mg/kg | 674 nM | – |
| O=C(O)/C=C\C(=O)O.c1nc(COCCC2CCCCC2)c[nH]1 | – | – | – | – | – | > 10 mg/kg | > 500 nM | – |
| c1ccc(CC(COCCCc2c[nH]cn2)c2ccccc2)cc1 (stereo not given) | – | – | – | – | – | – | 184 nM | – |
| c1nc(COCC2CCCCC2)c[nH]1 | – | > 1000 nM | – | – | – | – | > 500 nM | – |

| SMILES | Kb [1] | Ki [2] | EC50 [3] | Intrinsic activity [4] | Kb [5] | ED50 [6] | Ki [7] | Kb [8] |
| --- | --- | --- | --- | --- | --- | --- | --- | --- |
| c1ccc(C(OCCCc2cnc[nH]2)(c2ccccc2)c2ccccc2)cc1 | – | – | – | – | – | > 10 mg/kg | > 500 nM | – |
| CCCCCOCCCc1c[nH]cn1.O=C(O)/C=C\C(=O)O | 20000 nM | 31.6 nM | 97 nM | 0.47 | > 31600 nM | > 30 mg/kg | 33 nM | 63.1 nM |
| CCCOCCCc1c[nH]cn1.O=C(O)C(=O)O | > 31600 nM | 251 nM | – | – | > 31600 nM | 1.8 mg/kg | 230 nM | – |
| CC(C)(C)OCCc1c[nH]cn1.O=C(O)C(=O)O | – | – | – | – | – | > 10 mg/kg | > 500 nM | – |
| CC(=O)CCOCCCc1c[nH]cn1 | – | – | – | – | – | – | 143 nM | – |
| O=C(COCCCc1c[nH]cn1)c1cccc([N+](=O)[O-])c1 | – | – | – | – | – | – | > 500 nM | – |
| C#CCOCCCc1c[nH]cn1.O=C(O)C(=O)O | > 316000 nM | 200 nM | 135 nM | 0.73 | > 31600 nM | 0.57 mg/kg | 190 nM | – |
| COCCCc1c[nH]cn1.O=C(O)C(=O)O | > 100000 nM | 316 nM | – | – | > 31600 nM | ~10 mg/kg | 290 nM | – |
| COCCOCCCc1c[nH]cn1 | – | – | – | – | – | – | ~400 nM | – |
| O=C(COCCCc1c[nH]cn1)c1ccccc1.O=C(O)/C=C\C(=O)O | – | – | – | – | – | > 10 mg/kg | > 500 nM | – |
| C=CCCCOCCCc1c[nH]cn1.O=C(O)C(=O)O | – | – | – | – | – | ≥ 10 mg/kg | 27 nM | – |
| CCCCCCCOCCCc1c[nH]cn1 | > 100000 nM | 15.8 nM | – | – | 2000 nM | – | – | 15.8 nM |
| c1nc(COCC2CC3CCC2C3)c[nH]1 (stereo not given) | – | – | – | – | – | – | ~500 nM | – |
| CCCCOCCCc1c[nH]cn1.O=C(O)/C=C\C(=O)O | – | – | 311 nM | 0.39 | – | > 10 mg/kg | 56 nM | – |
| O=C(c1ccc(OCCCc2c[nH]cn2)cc1)C1CC1 [CIPROXIFAN] | – | – | – | – | – | 0.14 mg/kg | – | – |
| O=C(CCCOCCCc1c[nH]cn1)c1ccc(F)cc1.O=C(O)C(=O)O | – | – | – | – | – | 0.28 mg/kg | 14 nM | – |
